Non-standard residues stand in square brackets, D forms with d. Residues, ends and D or L forms follow the SMILES beside them. 2Nal = N[C@@H](Cc1ccc2ccccc2c1)C(=O)O; Arg(Me) = CNC(=N)NCCC[C@H](N)C(=O)O; azaGly = NNC(=O)O

The target of assay [1] is T1, KiSS-1 receptor (Homo sapiens, UniProt Q969F8). Put plainly: Binding affinity to human KISS1R expressed in CHO cell membranes.
Assay [2] addresses KiSS-1 receptor (Rattus norvegicus, UniProt Q924U1). Kind of assay: Binding affinity to rat KISS1R.
Assay [3] concerns the target T1, KiSS-1 receptor. Kind of assay: Agonist activity at recombinant human KISS1R expressed in CHO cells assessed as intracellular calcium mobilization incubated for 30 mins at 37 degC and 30 mins at room temperature by Fluo-4 NW staining-based FLIPR assay relative to Metastin (45 to 54). It counts as functional, cell-based. The essentials: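 CHO cells stably expressing human KISS1R seeded at 15,000 cells/well, cultured 24 h, then loaded with Fluo-4 Direct in HBSS with 4 mM probenecid and 0.1% BSA (30 min 37 °C, 30 min room temperature). Compounds from 10 µM DMSO stocks diluted in sample buffer and added. Fluorescence read for 2 min at 2 s intervals. Peak counts give agonist activity. EC50 expressed as ratio to metastin(45-54).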
(Calcium assays in cells follow changes in intracellular calcium, usually with a dye or a luminescent sensor.)

Sequence of KiSS-1 receptor (Rattus norvegicus, UniProt Q924U1) (Q924U1 whole entry): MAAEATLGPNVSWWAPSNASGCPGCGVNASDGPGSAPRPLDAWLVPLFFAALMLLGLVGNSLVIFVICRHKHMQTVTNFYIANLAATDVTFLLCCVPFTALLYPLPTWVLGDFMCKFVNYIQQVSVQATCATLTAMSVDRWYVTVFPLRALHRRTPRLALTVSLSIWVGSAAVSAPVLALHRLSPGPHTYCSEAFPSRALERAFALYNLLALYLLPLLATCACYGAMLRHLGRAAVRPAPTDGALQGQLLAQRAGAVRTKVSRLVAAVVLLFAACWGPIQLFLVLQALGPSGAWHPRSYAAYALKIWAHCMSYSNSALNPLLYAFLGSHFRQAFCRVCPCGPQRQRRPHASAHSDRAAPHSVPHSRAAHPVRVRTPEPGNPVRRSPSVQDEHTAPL
T1 sequence (Q969F8 whole entry): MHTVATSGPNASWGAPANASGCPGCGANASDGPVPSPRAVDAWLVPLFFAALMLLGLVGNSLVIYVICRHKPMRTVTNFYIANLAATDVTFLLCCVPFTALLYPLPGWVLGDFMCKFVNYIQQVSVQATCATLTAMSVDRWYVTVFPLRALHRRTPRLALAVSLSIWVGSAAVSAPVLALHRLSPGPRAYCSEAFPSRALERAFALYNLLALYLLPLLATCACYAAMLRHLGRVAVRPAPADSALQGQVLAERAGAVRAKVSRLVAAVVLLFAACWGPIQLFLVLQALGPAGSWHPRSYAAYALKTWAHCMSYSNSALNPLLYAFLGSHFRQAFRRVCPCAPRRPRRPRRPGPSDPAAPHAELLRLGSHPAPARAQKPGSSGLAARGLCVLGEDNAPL

Broadly, the Ki is a measure of affinity in units of concentration, obtained from inhibition or displacement. On to `CNC(N)=NCCC[C@H](NC(=O)[C@H](CC(C)C)NC(=O)CNC(=O)[C@H](Cc1ccccc1)NC(=O)[C@H](CO)NC(=O)[C@H](CC(N)=O)NC(=O)[C@H](Cc1c[nH]c2ccccc12)NC(=O)[C@H](CC(N)=O)NC(=O)[C@H](N)Cc1ccc(O)cc1)C(=O)N[C@@H](Cc1ccccc1)C(N)=O`, for which, in assay [1] (cho), the affinity corresponds to a Ki of 0.046 nM. That is a picomolar value. On to `CNC(N)=NCCC[C@H](NC(=O)[C@H](CC(C)C)NC(=O)NNC(=O)[C@H](Cc1ccccc1)NC(=O)[C@H](CO)NC(=O)[C@H](CC(N)=O)NC(=O)[C@H](Cc1ccncc1)NC(=O)[C@H](CC(N)=O)NC(=O)[C@H](N)Cc1ccc(O)cc1)C(=O)N[C@@H](Cc1ccccc1)C(N)=O`, for which the inhibition constant Ki in assay [2] and in assay [1] was 0.12 nM each time.

Molecule `CNC(N)=NCCC[C@H](NC(=O)[C@H](CC(C)C)NC(=O)NNC(=O)[C@H](Cc1ccccc1)NC(=O)[C@H](CO)NC(=O)[C@H](CC(N)=O)NC(=O)[C@@H](Cc1c[nH]c2ccccc12)NC(=O)[C@H](CC(N)=O)NC(=O)[C@H](N)Cc1ccc(O)cc1)C(=O)N[C@@H](Cc1ccccc1)C(N)=O` displayed an inhibitory constant (Ki) in assay [1] of 0.078 nM. Consider `CNC(N)=NCCC[C@H](NC(=O)[C@H](CC(C)C)NC(=O)NNC(=O)[C@H](Cc1ccccc1)NC(=O)[C@H](CO)NC(=O)[C@H](CC(N)=O)NC(=O)[C@@H](Cc1ccncc1)NC(=O)[C@H](CC(N)=O)NC(=O)[C@H](N)Cc1ccc(O)cc1)C(=O)N[C@@H](Cc1ccccc1)C(N)=O`, for which the inhibition constant (Ki) in assay [2] and in assay [1] was 0.12 nM each time. With `CNC(N)=NCCC[C@H](NC(=O)[C@H](CC(C)C)NC(=O)NNC(=O)[C@H](Cc1ccccc1)NC(=O)[C@H](CO)NC(=O)[C@H](CC(N)=O)NC(=O)[C@H](Cc1ccncc1)NC(=O)[C@@H](CC(N)=O)NC(=O)[C@@H](N)Cc1ccc(O)cc1)C(=O)N[C@@H](Cc1ccccc1)C(N)=O`, the inhibitory constant (Ki) in assay [2] is 0.16 nM; in assay [1] it was 0.21 nM. The matching figures for `CNC(N)=NCCC[C@H](NC(=O)[C@H](CC(C)C)NC(=O)NNC(=O)[C@H](Cc1ccccc1)NC(=O)[C@H](CO)NC(=O)[C@H](CC(N)=O)NC(=O)[C@H](Cc1ccccc1)NC(=O)[C@H](N)Cc1ccc(O)cc1)C(=O)N[C@@H](Cc1ccccc1)C(N)=O`: 0.15 nM and 0.086 nM. The matching figures for `CNC(N)=NCCC[C@H](NC(=O)[C@H](CC(C)C)NC(=O)NNC(=O)[C@H](Cc1ccccc1)NC(=O)[C@H](CO)NC(=O)[C@H](CC(N)=O)NC(=O)[C@H](Cc1ccccc1)NC(=O)[C@H](N)Cc1cccnc1)C(=O)N[C@@H](Cc1ccccc1)C(N)=O`: 0.28 nM and 0.2 nM. In the case of `CNC(N)=NCCC[C@H](NC(=O)[C@H](CC(C)C)NC(=O)NNC(=O)[C@H](Cc1ccccc1)NC(=O)[C@H](CO)NC(=O)[C@H](CC(N)=O)NC(=O)[C@H](Cc1c[nH]c2ccccc12)NC(=O)[C@H](N)Cc1cccnc1)C(=O)N[C@@H](Cc1ccccc1)C(N)=O`, the figures for the inhibition constant (Ki) in assay [2] and in assay [1] were 0.13 nM and 0.11 nM, respectively. As for `CC(C)C[C@H](NC(=O)NNC(=O)[C@H](Cc1ccccc1)NC(=O)[C@H](CO)NC(=O)[C@H](CC(N)=O)NC(=O)[C@H](Cc1c[nH]c2ccccc12)NC(=O)[C@H](CC(N)=O)NC(=O)[C@@H](N)Cc1ccc(O)cc1)C(=O)N[C@@H](CCCNC(=N)N)C(=O)N[C@@H](Cc1ccccc1)C(N)=O`, the fold change (FC) in assay [3] stood at 1.7. Besides, in assay [1], the Ki worked out at 0.045 nM.

As for `CNC(=N)NCCC[C@H](NC(=O)[C@H](CC(C)C)NC(=O)NNC(=O)[C@H](Cc1ccccc1)NC(=O)[C@H](CO)NC(=O)[C@H](CC(N)=O)NC(=O)[C@H](Cc1c[nH]c2ccccc12)NC(=O)[C@@H](CC(N)=O)NC(=O)[C@H](N)Cc1ccc(O)cc1)C(=O)N[C@@H](Cc1ccccc1)C(N)=O`, the fold change (FC) in assay [3] amounted to 2.6. In addition, in assay [1], the Ki came out at 0.062 nM.

Consider `CNC(N)=NCCC[C@H](NC(=O)[C@H](CC(C)C)NC(=O)NNC(=O)[C@H](Cc1ccccc1)NC(=O)[C@H](CO)NC(=O)[C@H](CC(N)=O)NC(=O)[C@H](Cc1ccncc1)NC(=O)[C@@H](CC(N)=O)NC(=O)[C@H](N)Cc1ccc(O)cc1)C(=O)N[C@@H](Cc1ccccc1)C(N)=O`, for which the figures for the inhibitory constant (Ki) in assay [2] and in assay [1] were 0.095 nM and 0.11 nM, respectively.

`CNC(=N)NCCC[C@H](NC(=O)[C@H](CC(C)C)NC(=O)NNC(=O)[C@H](Cc1ccccc1)NC(=O)[C@H](CO)NC(=O)[C@H](CC(N)=O)NC(=O)[C@@H](Cc1c[nH]c2ccccc12)NC(=O)[C@@H](CC(N)=O)NC(=O)[C@H](N)Cc1ccc(O)cc1)C(=O)N[C@@H](Cc1ccccc1)C(N)=O`: the fold change (FC) in assay [3] worked out at 8.6. For the molecule `CNC(=N)NCCC[C@H](NC(=O)[C@H](CC(C)C)NC(=O)NNC(=O)[C@H](Cc1ccccc1)NC(=O)[C@H](CO)NC(=O)[C@H](CC(N)=O)NC(=O)[C@@H](Cc1c[nH]c2ccccc12)NC(=O)[C@H](CC(N)=O)NC(=O)[C@H](N)Cc1ccc(O)cc1)C(=O)N[C@@H](Cc1ccccc1)C(N)=O`, in assay [3], the fold change (FC) was found to be 3.7. The same measure, in the same setting: in the case of `CNC(=N)NCCC[C@H](NC(=O)[C@H](CC(C)C)NC(=O)NNC(=O)[C@H](Cc1ccccc1)NC(=O)[C@H](CO)NC(=O)[C@H](CC(N)=O)NC(=O)[C@@H](Cc1ccncc1)NC(=O)[C@H](CC(N)=O)NC(=O)[C@H](N)Cc1ccc(O)cc1)C(=O)N[C@@H](Cc1ccccc1)C(N)=O` it was 3.6; in that of `CNC(=N)NCCC[C@H](NC(=O)[C@H](CC(C)C)NC(=O)NNC(=O)[C@H](Cc1ccccc1)NC(=O)[C@H](CO)NC(=O)[C@H](CC(N)=O)NC(=O)[C@@H](NC(=O)[C@@H](CC(N)=O)NC(=O)[C@H](N)Cc1ccc(O)cc1)[C@@H](C)O)C(=O)N[C@@H](Cc1ccccc1)C(N)=O`, 7.3.

As for `CNC(=N)NCCC[C@H](NC(=O)[C@H](CC(C)C)NC(=O)NNC(=O)[C@H](Cc1ccccc1)NC(=O)[C@H](CO)NC(=O)[C@H](CC(N)=O)NC(=O)[C@H](Cc1c[nH]c2ccccc12)NC(=O)[C@@H](CO)NC(=O)[C@H](N)Cc1ccc(O)cc1)C(=O)N[C@@H](Cc1ccccc1)C(N)=O`, the fold change (FC) in assay [3] was determined as 3.7. On the same count and under the same terms, in the case of `CNC(=N)NCCC[C@H](NC(=O)[C@H](CC(C)C)NC(=O)NNC(=O)[C@H](Cc1ccccc1)NC(=O)[C@H](CO)NC(=O)[C@H](CC(N)=O)NC(=O)[C@H](Cc1c[nH]c2ccccc12)NC(=O)[C@H](CC(N)=O)NC(=O)[C@H](N)Cc1ccc(O)cc1)C(=O)N[C@@H](Cc1ccccc1)C(N)=O` it was 2.8; in that of `CNC(=N)NCCC[C@H](NC(=O)[C@H](CC(C)C)NC(=O)NNC(=O)[C@H](Cc1ccccc1)NC(=O)[C@H](CO)NC(=O)[C@H](CC(N)=O)NC(=O)[C@H](Cc1c[nH]c2ccccc12)NC(=O)[C@H](N)Cc1cccnc1)C(=O)N[C@@H](Cc1ccccc1)C(N)=O`, 8.7. For the molecule `CNC(=N)NCCC[C@H](NC(=O)[C@H](CC(C)C)NC(=O)NNC(=O)[C@H](Cc1ccccc1)NC(=O)[C@H](CO)NC(=O)[C@H](CC(N)=O)NC(=O)[C@H](Cc1ccccc1)NC(=O)[C@H](N)Cc1ccc(O)cc1)C(=O)N[C@@H](Cc1ccccc1)C(N)=O`, in assay [3], the fold change (FC) turned out to be 7.7. In the case of `CNC(=N)NCCC[C@H](NC(=O)[C@H](CC(C)C)NC(=O)NNC(=O)[C@H](Cc1ccccc1)NC(=O)[C@H](CO)NC(=O)[C@H](CC(N)=O)NC(=O)[C@H](Cc1ccccc1)NC(=O)[C@H](N)Cc1cccnc1)C(=O)N[C@@H](Cc1ccccc1)C(N)=O`, the fold change (FC) in assay [3] was 5.8. Same read-out and setting: in the case of `CNC(=N)NCCC[C@H](NC(=O)[C@H](CC(C)C)NC(=O)NNC(=O)[C@H](Cc1ccccc1)NC(=O)[C@H](CO)NC(=O)[C@H](CC(N)=O)NC(=O)[C@H](Cc1ccncc1)NC(=O)[C@@H](CC(N)=O)NC(=O)[C@@H](N)Cc1ccc(O)cc1)C(=O)N[C@@H](Cc1ccccc1)C(N)=O` it was 2.7; in that of `CNC(=N)NCCC[C@H](NC(=O)[C@H](CC(C)C)NC(=O)NNC(=O)[C@H](Cc1ccccc1)NC(=O)[C@H](CO)NC(=O)[C@H](CC(N)=O)NC(=O)[C@H](Cc1ccncc1)NC(=O)[C@@H](CC(N)=O)NC(=O)[C@H](N)Cc1ccc(O)cc1)C(=O)N[C@@H](Cc1ccccc1)C(N)=O`, 1.7. With `CNC(=N)NCCC[C@H](NC(=O)[C@H](CC(C)C)NC(=O)NNC(=O)[C@H](Cc1ccccc1)NC(=O)[C@H](CO)NC(=O)[C@H](CC(N)=O)NC(=O)[C@H](Cc1ccncc1)NC(=O)[C@H](CC(N)=O)NC(=O)[C@H](N)Cc1ccc(O)cc1)C(=O)N[C@@H](Cc1ccccc1)C(N)=O`, the fold change (FC) in assay [3] came out at 5. Still for that read-out and setting: in the case of `CNC(=N)NCCC[C@H](NC(=O)[C@H](CC(C)C)NC(=O)NNC(=O)[C@H](Cc1ccccc1)NC(=O)[C@H](CO)NC(=O)[C@H](CC(N)=O)NC(=O)[C@H](CO)NC(=O)[C@H](N)Cc1ccc(O)cc1)C(=O)N[C@@H](Cc1ccccc1)C(N)=O` (H-[dY]SNSF[azaGly]L[Arg(Me)]F-NH2) it was 61; in that of `CNC(=N)NCCC[C@H](NC(=O)[C@H](CC(C)C)NC(=O)NNC(=O)[C@H](Cc1ccccc1)NC(=O)[C@H](CO)NC(=O)[C@H](CC(N)=O)NC(=O)[C@H](Cc1ccc2ccccc2c1)NC(=O)[C@H](N)Cc1ccc(O)cc1)C(=O)N[C@@H](Cc1ccccc1)C(N)=O` (H-[dY][2Nal]NSF[azaGly]L[Arg(Me)]F-NH2), 6.4. Consider `CNC(=N)NCCC[C@H](NC(=O)[C@H](CC(C)C)NC(=O)NNC(=O)[C@H](Cc1ccccc1)NC(=O)[C@H](CO)NC(=O)[C@H](CC(N)=O)NC(=O)[C@H](Cc1ccccc1)NC(=O)[C@@H](CC(N)=O)NC(=O)[C@H](N)Cc1ccc(O)cc1)C(=O)N[C@@H](Cc1ccccc1)C(N)=O` (H-[dY][dN]FNSF[azaGly]L[Arg(Me)]F-NH2), for which the fold change (FC) in assay [3] worked out at 1.5. With `CC(C)C[C@H](NC(=O)CNC(=O)[C@H](Cc1ccccc1)NC(=O)[C@H](CO)NC(=O)[C@H](CC(N)=O)NC(=O)[C@H](Cc1c[nH]c2ccccc12)NC(=O)[C@H](CC(N)=O)NC(=O)[C@@H](N)Cc1ccc(O)cc1)C(=O)N[C@@H](CCCNC(=N)N)C(=O)N[C@@H](Cc1ccccc1)C(N)=O` [KISSPEPTIN-10], the affinity in assay [1] corresponds to a Ki of 0.039 nM.

These data come from ChEMBL document CHEMBL3085624, “Design, synthesis, and biological evaluation of novel investigational nonapeptide KISS1R agonists with testosterone-suppressive activity” (J Med Chem, 2013).
